According to ChEMBL document CHEMBL1759916, “Bicyclo[2.2.2]octyltriazole inhibitors of 11β-hydoxysteroid dehydrogenase type 1. Pharmacological agents for the treatment of metabolic syndrome” (Bioorg Med Chem Lett, 2011):
Active and inactive are the calls of the source. The calls are words filed in the database; no cut-off is given here.

Columns and labels:
[1] = biological target: 11-beta-hydroxysteroid dehydrogenase 1 (Mus musculus, UniProt P50172); assay: Inhibition of mouse 11beta-HSD1 expressed in CHO-K1 cells assessed as conversion of [3H]-cortisone to [3H]-cortisol by scintillation proximity assay; format: cell-based
11-beta-hydroxysteroid dehydrogenase 1 (Mus musculus, UniProt P50172), sequence (P50172 whole entry): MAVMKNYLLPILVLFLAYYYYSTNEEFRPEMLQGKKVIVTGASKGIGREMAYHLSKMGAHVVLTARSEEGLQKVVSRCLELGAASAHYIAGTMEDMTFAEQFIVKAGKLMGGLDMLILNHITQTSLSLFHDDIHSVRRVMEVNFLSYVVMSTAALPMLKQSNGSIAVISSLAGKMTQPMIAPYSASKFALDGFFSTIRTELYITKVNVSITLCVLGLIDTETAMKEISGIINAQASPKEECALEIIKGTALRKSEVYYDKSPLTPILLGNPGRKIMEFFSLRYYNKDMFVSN

[2] = biological target: 11-beta-hydroxysteroid dehydrogenase 1 (Homo sapiens, UniProt P28845); assay: Inhibition of human 11beta-HSD1 expressed in CHO-K1 cells assessed as conversion of [3H]-cortisone to [3H]-cortisol by scintillation proximity assay; format: cell-based
11-beta-hydroxysteroid dehydrogenase 1 (Homo sapiens, UniProt P28845), sequence (P28845 whole entry): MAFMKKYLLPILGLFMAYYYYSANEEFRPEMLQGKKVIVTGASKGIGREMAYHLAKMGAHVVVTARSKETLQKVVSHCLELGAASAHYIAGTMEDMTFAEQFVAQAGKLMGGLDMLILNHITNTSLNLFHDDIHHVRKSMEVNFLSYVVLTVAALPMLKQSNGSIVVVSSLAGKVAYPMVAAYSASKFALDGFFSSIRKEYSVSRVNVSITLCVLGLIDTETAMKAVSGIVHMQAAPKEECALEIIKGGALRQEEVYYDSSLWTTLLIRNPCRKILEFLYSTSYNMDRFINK
Outline: (§1)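 Scintillation proximity assay (SPA). IC50 values are the average of two determinations.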

Mus musculus [3] = assay: Inhibition of 11beta-HSD1 in ICR mouse assessed as inhibition of conversion of [3H]-cortisone to [3H]-cortisol at 10 mg/kg, po administered 16 hrs before [3H]-cortisone challenge; format: functional
Outline: (§2)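 Mouse pharmacodynamic model. Compound given 10 mg/kg PO, then 3H-cortisone by tail vein injection 1, 4 or 16 h after dosing. […] Plasma compound levels were measured after the PD studies.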

Mus musculus [4] = assay: Inhibition of 11beta-HSD1 in ICR mouse assessed as inhibition of conversion of [3H]-cortisone to [3H]-cortisol at 10 mg/kg, po administered 4 hrs before [3H]-cortisone challenge; format: functional; outline: as §2
[5] = biological target: T1, Nuclear receptor subfamily 1 group I member 2 (Homo sapiens, UniProt O75469); assay: Activation of PXR
T1 sequence (O75469 whole entry): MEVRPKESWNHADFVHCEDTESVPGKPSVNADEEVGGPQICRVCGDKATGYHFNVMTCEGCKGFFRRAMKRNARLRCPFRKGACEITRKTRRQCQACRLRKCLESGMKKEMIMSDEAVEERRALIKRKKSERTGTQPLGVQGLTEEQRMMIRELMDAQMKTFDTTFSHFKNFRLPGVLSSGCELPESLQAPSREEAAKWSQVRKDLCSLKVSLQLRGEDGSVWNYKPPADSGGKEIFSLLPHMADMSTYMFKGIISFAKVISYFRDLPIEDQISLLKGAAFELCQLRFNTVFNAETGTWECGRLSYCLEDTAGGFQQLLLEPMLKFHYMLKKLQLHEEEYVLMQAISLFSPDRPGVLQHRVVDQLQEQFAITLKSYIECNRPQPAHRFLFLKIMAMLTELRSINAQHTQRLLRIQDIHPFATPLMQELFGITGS
Outline: (§3)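 Cyp induction potential assessed in human liver microsomes; read out as human PXR activation, with test compound at 10 μM.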

Mus musculus [6] = organism: Mus musculus; assay: Antiatherosclerotic activity in Apo-E knockout mouse model; format: functional, organism-based
[7] = Half life in rhesus monkey at 0.5 mg/kg, iv and 2 mg/kg, po; format: ADME, organism-based, Macaca mulatta; conditions: in vivo
[8] = Tmax in Sprague-Dawley rat at 1 mg/kg, iv and 4 mg/kg, po; format: ADME, organism-based; conditions: in vivo
[9] = Bioavailability in rhesus monkey at 0.5 mg/kg, iv and 2 mg/kg, po; format: ADME, organism-based, Macaca mulatta; conditions: in vivo
[10] = Half life in C57 mouse at 2 mg/kg, iv and 10 mg/kg, po; format: ADME, organism-based; conditions: in vivo
[11] = Clearance in Beagle dog at 0.5 mg/kg, iv and 2 mg/kg, po; format: ADME, organism-based, Canis lupus familiaris; conditions: in vivo
[12] = Volume of distribution in C57 mouse at 2 mg/kg, iv and 10 mg/kg, po; format: ADME, organism-based; conditions: in vivo
[13] = Solubility of the compound in water; format: physicochemical
[14] = Half life in Sprague-Dawley rat at 1 mg/kg, iv and 4 mg/kg, po; format: ADME, organism-based; conditions: in vivo
[15] = Tmax in rhesus monkey at 0.5 mg/kg, iv and 2 mg/kg, po; format: ADME, organism-based, Macaca mulatta; conditions: in vivo
[16] = Half life in Beagle dog at 0.5 mg/kg, iv and 2 mg/kg, po; format: ADME, organism-based, Canis lupus familiaris; conditions: in vivo
[17] = Volume of distribution in rhesus monkey at 0.5 mg/kg, iv and 2 mg/kg, po; format: ADME, organism-based, Macaca mulatta; conditions: in vivo
[18] = Clearance in C57 mouse at 2 mg/kg, iv; format: ADME, organism-based; design: dose 2 mg/kg, route intravenous; conditions: in vivo
Outline: (§4)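 Mouse PK from 2 mg/kg IV and 10 mg/kg oral dosing. The PO AUC is reported normalized to dose.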

[19] = Bioavailability in Beagle dog at 0.5 mg/kg, iv and 2 mg/kg, po; format: ADME, organism-based, Canis lupus familiaris; conditions: in vivo
Mus musculus [20] = organism: Mus musculus; assay: Antiobesity activity in diet-induced obesity mouse model; format: functional, organism-based
Mus musculus [21] = organism: Mus musculus; assay: Antidiabetic activity in B6-Ay mouse by oral glucose tolerance test; format: functional, organism-based
[22] = Clearance in Sprague-Dawley rat at 1 mg/kg, iv and 4 mg/kg, po; format: ADME, organism-based; conditions: in vivo
[23] = biological target: T1, Nuclear receptor subfamily 1 group I member 2; assay: Activation of human PXR at 10 uM; outline: as §3
[24] = Tmax in C57 mouse at 2 mg/kg, iv and 10 mg/kg, po; format: ADME, organism-based; conditions: in vivo
[25] = Volume of distribution in Sprague-Dawley rat at 1 mg/kg, iv and 4 mg/kg, po; format: ADME, organism-based; conditions: in vivo
[26] = Clearance in rhesus monkey at 0.5 mg/kg, iv and 2 mg/kg, po; format: ADME, organism-based, Macaca mulatta; conditions: in vivo
[27] = Induction of cytochrome P450 activity in human liver microsomes; format: ADME; outline: as §3
[28] = Bioavailability in C57 mouse at 2 mg/kg, iv and 10 mg/kg, po; format: ADME, organism-based; conditions: in vivo; outline: as §4
[29] = Volume of distribution in Beagle dog at 0.5 mg/kg, iv and 2 mg/kg, po; format: ADME, organism-based, Canis lupus familiaris; conditions: in vivo
[30] = Tmax in Beagle dog at 0.5 mg/kg, iv and 2 mg/kg, po; format: ADME, organism-based, Canis lupus familiaris; conditions: in vivo
[31] = Distribution coefficient, log D of the compound by HPLC analysis; format: physicochemical; conditions: octanol/water
[32] = Bioavailability in Sprague-Dawley rat 1 mg/kg, iv and 4 mg/kg, po; format: ADME, organism-based; conditions: in vivo
Mus musculus [33] = assay: Inhibition of 11beta-HSD1 in ICR mouse assessed as inhibition of conversion of [3H]-cortisone to [3H]-cortisol at 10 mg/kg, po administered 1 hr before [3H]-cortisone challenge; format: functional; outline: as §2
[34] = biological target: T2, 11-beta-hydroxysteroid dehydrogenase type 2 (Mus musculus, UniProt P51661); assay: Inhibition of mouse 11beta-HSD2 expressed in CHO-K1 cells assessed as conversion of [3H]-cortisol to [3H]-cortisone by scintillation proximity assay; format: cell-based; outline: as §1
T2 sequence (P51661 whole entry): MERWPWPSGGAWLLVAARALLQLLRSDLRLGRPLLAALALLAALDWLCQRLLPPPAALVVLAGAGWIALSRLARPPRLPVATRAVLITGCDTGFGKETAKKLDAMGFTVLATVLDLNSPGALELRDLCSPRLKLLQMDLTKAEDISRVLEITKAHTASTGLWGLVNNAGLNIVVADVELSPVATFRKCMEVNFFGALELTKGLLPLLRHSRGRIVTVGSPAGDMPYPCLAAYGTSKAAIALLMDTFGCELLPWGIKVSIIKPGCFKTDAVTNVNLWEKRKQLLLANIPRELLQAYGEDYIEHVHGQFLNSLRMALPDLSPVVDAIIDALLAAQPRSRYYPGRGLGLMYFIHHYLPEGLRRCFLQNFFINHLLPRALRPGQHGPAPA

[35] = biological target: T3, 11-beta-hydroxysteroid dehydrogenase type 2 (Homo sapiens, UniProt P80365); assay: Inhibition of human 11beta-HSD2 expressed in CHO-K1 cells assessed as conversion of [3H]-cortisol to [3H]-cortisone by scintillation proximity assay; format: cell-based
T3 sequence (P80365 whole entry): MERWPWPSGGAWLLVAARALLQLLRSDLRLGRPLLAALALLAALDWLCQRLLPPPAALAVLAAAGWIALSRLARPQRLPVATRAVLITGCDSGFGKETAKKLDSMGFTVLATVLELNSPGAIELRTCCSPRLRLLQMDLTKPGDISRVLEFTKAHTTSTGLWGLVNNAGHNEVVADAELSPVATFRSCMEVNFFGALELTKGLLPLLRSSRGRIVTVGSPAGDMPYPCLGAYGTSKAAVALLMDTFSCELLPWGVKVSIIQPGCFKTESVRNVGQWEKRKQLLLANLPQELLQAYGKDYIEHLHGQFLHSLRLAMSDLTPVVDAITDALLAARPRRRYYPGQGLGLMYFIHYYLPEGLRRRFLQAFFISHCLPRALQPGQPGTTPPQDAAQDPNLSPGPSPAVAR

Cn1c(-c2ccccc2C(F)(F)F)nnc1C12CCC(COc3ccc(Cl)cc3)(CC1)CC2
IC50 [1]: 1.5 nM
IC50 [2]: 1.1 nM
inhibition in vivo at 10 mg/kg (Mus musculus [3]): 77%
inhibition in vivo at 10 mg/kg (Mus musculus [4]): 98%
Activity [5]: Active

CCS(=O)(=O)CCC12CCC(c3nnc(-c4ccccc4C(F)(F)F)n3C)(CC1)CC2
Activity (Mus musculus [6]): Active
half-life [7]: 6.5 h
Tmax [8]: 2 h
bioavailability [9]: 89%
half-life [10]: 4.8 h
clearance [11]: 1.9 mL/min/kg
Vd [12]: 0.72 L/kg
solubility [13]: > 1000 µg/mL
half-life [14]: 4.9 h
Tmax [15]: 2 h
half-life [16]: 12.2 h
Vd [17]: 1.6 L/kg
clearance [18]: 2.1 mL/min/kg
bioavailability [19]: 59%
Activity (Mus musculus [20]): Active
Activity (Mus musculus [21]): Active
inhibition in vivo at 10 mg/kg (Mus musculus [3]): 76%
clearance [22]: 2.9 mL/min/kg
Activity [23]: < 10%
Tmax [24]: 5 h
Vd [25]: 1.1 L/kg
clearance [26]: 4 mL/min/kg
inhibition in vivo at 10 mg/kg (Mus musculus [4]): 89%
Activity [27]: Not Active
bioavailability [28]: 24%
Vd [29]: 1.7 L/kg
Tmax [30]: 2 h
logD [31]: 2.2
bioavailability [32]: 87%

CC(O)CCCC12CCC(c3nnc4n3CCCCCC4)(CC1)CC2 (stereo not given)
inhibition in vivo at 10 mg/kg (Mus musculus [33]): 67%
IC50 [1]: 19 nM
IC50 [2]: 35 nM
inhibition in vivo at 10 mg/kg (Mus musculus [4]): 41%

CCCCCC12CCC(c3nnc4n3CCCCCC4)(CC1)CC2
inhibition in vivo at 10 mg/kg (Mus musculus [33]): 71%
IC50 [2]: 4 nM
inhibition in vivo at 10 mg/kg (Mus musculus [4]): 51%
bioavailability [28]: 6%

Cn1c(-c2ccccc2C(F)(F)F)nnc1C12CCC(CCCC(C)(F)F)(CC1)CC2
IC50 [34]: > 4000 nM
IC50 [35]: > 4000 nM
IC50 [1]: < 1 nM
clearance [18]: 14 mL/min/kg
IC50 [2]: < 1 nM
inhibition in vivo at 10 mg/kg (Mus musculus [3]): 94%
inhibition in vivo at 10 mg/kg (Mus musculus [4]): 99%
bioavailability [28]: 36%
